Source: PMC10209341 (Heliyon, 2023)
Where two headings read alike, the source gives them in different places.

Assays:
[1] = tested on: HUVECs; assay: MTT assay in HUVECs; type: cell-based; details: Homo sapiens, HUVEC, 48 h
[2] = target: VEGFR3 (Homo sapiens, UniProt P35916); assay: Kinase inhibition assay; type: biochemical
In short: (§1)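 Run by an outside contract provider as part of a panel covering VEGFR1-3, FGFR1-4 and PDGFR. Test compound was tested across a gradient of concentrations, and IC50 was calculated from the resulting concentration-response data.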

[3] = tested on: HepG2, Hepa3B2.1-7 and HCT116 cells; assay: MTT and crystal violet; type: cell-based; details: MTT and crystal violet staining, time- and dose-dependent
In short: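 MTT: cells (2–5 × 10^3 per well) attached 24 h, then given graded concentrations of test compound (in DMSO): 6 days for liver cancer lines, 3 days for HCT116, and various times. MTT (5 mg/mL) added for 4 h; formazan dissolved in DMSO and absorbance read at 570 nm. Colony assay: 1.5 × 10^3 cells per well treated 10 days, fixed in 4% PFA 20 min, stained with 0.5% crystal violet 10 min, counted. Three independent experiments.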

[4] = target: VEGFR2 (Homo sapiens, UniProt P35968); assay: Kinase inhibition assay; type: biochemical
Chain of VEGFR2 (P35968 20-1356): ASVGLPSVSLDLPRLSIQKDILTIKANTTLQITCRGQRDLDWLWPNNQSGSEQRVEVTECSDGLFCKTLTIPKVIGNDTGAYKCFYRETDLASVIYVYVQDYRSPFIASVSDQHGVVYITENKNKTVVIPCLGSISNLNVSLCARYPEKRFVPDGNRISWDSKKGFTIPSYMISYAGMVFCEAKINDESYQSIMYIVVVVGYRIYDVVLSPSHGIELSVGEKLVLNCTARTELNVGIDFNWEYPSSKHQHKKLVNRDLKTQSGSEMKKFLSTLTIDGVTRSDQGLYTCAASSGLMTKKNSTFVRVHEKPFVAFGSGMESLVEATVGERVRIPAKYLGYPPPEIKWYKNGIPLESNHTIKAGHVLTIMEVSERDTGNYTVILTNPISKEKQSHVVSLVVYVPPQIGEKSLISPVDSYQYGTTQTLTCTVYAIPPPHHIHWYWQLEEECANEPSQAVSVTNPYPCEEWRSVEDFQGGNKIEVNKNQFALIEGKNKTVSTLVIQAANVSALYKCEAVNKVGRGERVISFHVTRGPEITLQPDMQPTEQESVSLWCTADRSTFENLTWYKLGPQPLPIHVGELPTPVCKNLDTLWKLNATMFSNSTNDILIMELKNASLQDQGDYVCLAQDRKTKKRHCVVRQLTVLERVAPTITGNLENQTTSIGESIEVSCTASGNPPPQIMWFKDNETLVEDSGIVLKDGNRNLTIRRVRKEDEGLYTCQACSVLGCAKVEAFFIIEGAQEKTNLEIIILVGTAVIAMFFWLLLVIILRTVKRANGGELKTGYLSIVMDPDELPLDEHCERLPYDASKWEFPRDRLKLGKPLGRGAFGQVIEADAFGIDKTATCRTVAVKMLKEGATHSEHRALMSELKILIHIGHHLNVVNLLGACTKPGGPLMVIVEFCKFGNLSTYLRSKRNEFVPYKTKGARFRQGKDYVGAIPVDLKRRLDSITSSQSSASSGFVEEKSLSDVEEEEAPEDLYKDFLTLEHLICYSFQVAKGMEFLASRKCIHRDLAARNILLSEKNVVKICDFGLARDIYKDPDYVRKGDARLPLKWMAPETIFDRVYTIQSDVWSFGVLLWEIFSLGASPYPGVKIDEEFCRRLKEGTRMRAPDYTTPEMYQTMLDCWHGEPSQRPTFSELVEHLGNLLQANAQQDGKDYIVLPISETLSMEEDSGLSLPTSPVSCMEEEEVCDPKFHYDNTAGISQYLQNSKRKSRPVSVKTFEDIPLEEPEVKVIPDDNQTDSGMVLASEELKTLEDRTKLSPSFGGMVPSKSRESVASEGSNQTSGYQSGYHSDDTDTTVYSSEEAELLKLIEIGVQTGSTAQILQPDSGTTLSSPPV
In short: as §1

[5] = tested on: STAT3 phosphorylation; assay: Western blot of VEGF-induced phosphorylation in HUVECs; type: cell-based; details: 1.0 μM
In short: (§2)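 HUVEC lysates made in RIPA buffer and protein measured by BCA. 100 μg protein run on 10% SDS-PAGE and transferred to nitrocellulose. Membranes blocked 2 h in TBST with 5% milk, then primary antibody overnight at 4 °C and secondary 1 h at room temperature. Bands detected by ECL.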

[6] = tested on: HepG2 xenograft; assay: HepG2 hepatoma xenograft model; type: in vivo, Balb/c nude mice
In short: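 Female Balb/c nude mice, 6–8 weeks old, carrying s.c. HepG2 xenografts. Tumours established as for the HCT116 initial model (~150 mm3). Groups: vehicle, test compound 50 mg/kg, reference drug 30 mg/kg; n = 5. Tumour volume (0.5 × a × b²) measured every three days and body weight followed. At the end of treatment, organs taken for H&E.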

[7] = tested on: HCT116 xenograft; assay: HCT116 xenograft, medium-term tumor model; type: in vivo, Balb/c nude mice; details: for tumor inhibitory rate: medium-term HCT116 model
In short: (§3)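 Female Balb/c nude mice, 6–8 weeks old. HCT116 cells (5 × 10^6 in 100 μL PBS) injected s.c. into the right flank. All given orally once daily. Tumour volume (0.5 × a × b²) measured every three days.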

[8] = tested on: tumor tissues; assay: Immunohistochemistry of xenograft tumor tissues; type: in vivo, Balb/c nude mice; details: vs controls
In short: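 At the end of xenograft treatment, mice sacrificed under anaesthesia and tumours excised. Tumour sections stained by immunohistochemistry for Ki67 (proliferation) and CD31 (microvessels), plus TUNEL for apoptotic cells. Imaged at ×20.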

[9] = tested on: HUVECs; assay: Wound healing; type: cell-based; details: 1.25 μM, 24 h
In short: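 HUVEC monolayers in 6-well plates were scratch-wounded, washed with PBS and treated with test compound (1.25 μM). Wounds were photographed under a microscope after 24 h. Values are mean ± SD from three independent experiments.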

[10] = tested on: LO2 cells; assay: Microscopy imaging of cell morphology; type: cell-based; details: 48 h
In short: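 LO2 cells exposed 48 h to test compound or reference drug and imaged by microscopy. Scored features were apoptotic bodies and ballooned cell membranes typical of pyroptosis.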

[11] = tested on: Hep3B2.1-7 xenograft; assay: Hep3B2.1-7 hepatoma xenograft model; type: in vivo, Balb/c nude mice; details: Hep3B2.1-7 model; for growth inhibition rate: terminated day 15
In short: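 Female Balb/c nude mice, 6–8 weeks old, carrying s.c. Hep3B2.1-7 xenografts. Tumours established as for the HCT116 initial model (~150 mm3). Tumour volume (0.5 × a × b²) measured every three days and body weight monitored. At the end, mice sacrificed under anaesthesia and major organs taken for H&E.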

[12] = tested on: transgenic zebrafish embryos; assay: Angiogenesis in flk:eGFP transgenic zebrafish; type: in vivo; details: 3 μM, 16 h
[13] = target: VEGFR1 (Homo sapiens, UniProt P17948); assay: Kinase inhibition assay; type: biochemical
Chain of VEGFR1 (P17948 27-1338): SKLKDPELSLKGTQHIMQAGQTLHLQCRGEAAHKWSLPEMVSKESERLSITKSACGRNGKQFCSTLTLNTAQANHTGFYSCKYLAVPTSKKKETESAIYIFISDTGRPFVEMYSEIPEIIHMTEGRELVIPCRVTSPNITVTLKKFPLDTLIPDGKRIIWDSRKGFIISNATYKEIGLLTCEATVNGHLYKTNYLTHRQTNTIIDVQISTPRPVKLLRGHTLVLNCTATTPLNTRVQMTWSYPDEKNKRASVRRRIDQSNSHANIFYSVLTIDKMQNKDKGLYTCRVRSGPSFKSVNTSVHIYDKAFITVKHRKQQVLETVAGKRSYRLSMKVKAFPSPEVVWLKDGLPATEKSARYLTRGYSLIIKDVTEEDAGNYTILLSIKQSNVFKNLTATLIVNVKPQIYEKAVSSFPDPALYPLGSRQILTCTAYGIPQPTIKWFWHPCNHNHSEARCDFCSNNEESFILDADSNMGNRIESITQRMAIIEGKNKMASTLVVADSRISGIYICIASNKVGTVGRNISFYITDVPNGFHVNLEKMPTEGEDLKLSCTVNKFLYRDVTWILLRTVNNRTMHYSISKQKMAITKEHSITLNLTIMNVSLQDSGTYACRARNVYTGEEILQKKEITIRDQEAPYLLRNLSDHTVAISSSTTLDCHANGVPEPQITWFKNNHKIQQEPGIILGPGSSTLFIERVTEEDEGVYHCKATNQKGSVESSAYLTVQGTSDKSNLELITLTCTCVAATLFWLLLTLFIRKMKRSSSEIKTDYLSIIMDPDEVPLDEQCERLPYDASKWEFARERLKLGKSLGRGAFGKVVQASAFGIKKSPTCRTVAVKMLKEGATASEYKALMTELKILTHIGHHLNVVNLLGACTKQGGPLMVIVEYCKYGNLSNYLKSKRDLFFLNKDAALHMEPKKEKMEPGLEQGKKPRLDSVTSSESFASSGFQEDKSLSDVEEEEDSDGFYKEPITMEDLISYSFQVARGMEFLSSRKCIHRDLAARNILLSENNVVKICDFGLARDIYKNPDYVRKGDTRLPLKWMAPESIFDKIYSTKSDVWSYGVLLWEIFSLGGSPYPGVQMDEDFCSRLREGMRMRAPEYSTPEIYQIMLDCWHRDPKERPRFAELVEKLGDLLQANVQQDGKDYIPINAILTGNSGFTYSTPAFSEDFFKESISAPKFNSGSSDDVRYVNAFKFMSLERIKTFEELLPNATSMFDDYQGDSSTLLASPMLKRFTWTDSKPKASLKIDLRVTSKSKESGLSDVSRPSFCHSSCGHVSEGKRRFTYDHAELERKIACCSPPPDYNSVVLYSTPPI
In short: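 Kinase activity tested by a contract provider over a gradient of test-compound concentrations. IC50 derived by fitting the concentration–response data.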

[14] = Sub-acute toxicity study; type: in vivo, C57BL/6 mice; details: for deaths during the study / body weight: 25 days; for deaths during the study: female C57BL/6 mice
In short: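 Female C57BL/6 mice dosed orally for 25 days with vehicle, test compound 100 mg/kg or reference drug 40 mg/kg. Body weight and survival followed. Livers imaged and H&E stained. Plasma BUN, CREA, GLB, UREAL, ALP, AST and ALT measured (n = 3).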

[15] = tested on: N-GSDME and cleaved-caspase3 in HCT116, Hep3B2.1-7 and HepG2 cells; assay: Western blot of pyroptosis-related proteins; type: cell-based; details: 48 h
In short: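 HCT116, Hep3B2.1-7 and HepG2 cells treated 48 h with graded concentrations of test compound or reference drug, then lysed in RIPA. 100 μg protein run on 10% SDS-PAGE and blotted to nitrocellulose. Probed for GSDME, N-GSDME, caspase-3 and cleaved caspase-3, with ECL detection. Bands quantified as ratio to GAPDH; three independent experiments.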

[16] = tested on: VEGF165-induced HUVECs; assay: EdU incorporation assay in HUVECs; type: cell-based
In short: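 HUVECs were kept in medium with 10% FBS at 37 °C and 5% CO2, then plated at 1 × 10^4 cells/well in 96-well plates. Cells received a range of test-compound concentrations or solvent control and were stained with an EdU proliferation kit plus Hoechst 33342. Under a fluorescence microscope, the read-out was the ratio of EdU-positive to Hoechst-positive cells. Values are mean ± SD from three independent experiments.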

[17] = tested on: HUVECs; assay: Transwell invasion assay of HUVECs; type: cell-based; details: 1.25 μM, 24 h
In short: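 HUVECs (4 × 10^4) in growth-factor-free ECM medium went into Matrigel-coated transwell upper chambers; the lower chamber held ECM with growth factors. Test compound (1.25 μM) or DMSO was added to the upper cells for 24 h. Non-invading cells were scraped off, and invaded cells were fixed in 4% paraformaldehyde, stained with crystal violet and photographed. Values are mean ± SD, n = 3.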

[18] = tested on: HCT116 xenograft; assay: HCT116 xenograft, initial tumor model; type: in vivo, Balb/c nude mice
In short: as §3

[19] = tested on: ERK phosphorylation; assay: Western blot of VEGF-induced phosphorylation in HUVECs; type: cell-based; details: 0.3 μM
In short: as §2

[20] = tested on: HUVECs; assay: HUVEC tube formation assay; type: cell-based; details: 3 μM, 6 h
In short: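 Wells were pre-chilled, coated with Matrigel and polymerised at 37 °C for 1 h. HUVECs in ECM medium were seeded on the Matrigel at 2 × 10^4 cells/well together with test compound (3 μM). After 6 h, tube formation was observed by microscopy. Values are mean ± SD from three independent experiments.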

[21] = tested on: VEGFR2 phosphorylation; assay: Western blot of VEGF-induced phosphorylation in HUVECs; type: cell-based; details: 3.3 μM
In short: as §2

[22] = tested on: HCT116, HepG2 and Hep3B2.1-7 cells; assay: Cellular ROS level by flow cytometry; type: cell-based; details: 48 h, DCFH-DA
In short: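 Cells seeded at 3 × 10^4 per well in 6-well plates and grown 24 h, then exposed 48 h to graded concentrations of test compound or reference drug. Intracellular ROS stained with DCFH-DA (ROS assay kit), read by flow cytometry and quantified. DCFH-DA-stained HCT116 cells were also viewed by inverted fluorescence microscopy.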

[23] = tested on: LO2 cells; assay: MTT assay in normal liver cells LO2; type: cell-based; details: Homo sapiens, L02, 72 h, read-out: IC50, viability of normal liver cells LO2
[24] = tested on: HCT116 cells; assay: Rescue of Lenvatinib-induced pyroptosis in pretreated HCT116 cells; type: cell-based; details: then stimulated with Lenvatinib

Chain of VEGFR3 (P35916 25-1363): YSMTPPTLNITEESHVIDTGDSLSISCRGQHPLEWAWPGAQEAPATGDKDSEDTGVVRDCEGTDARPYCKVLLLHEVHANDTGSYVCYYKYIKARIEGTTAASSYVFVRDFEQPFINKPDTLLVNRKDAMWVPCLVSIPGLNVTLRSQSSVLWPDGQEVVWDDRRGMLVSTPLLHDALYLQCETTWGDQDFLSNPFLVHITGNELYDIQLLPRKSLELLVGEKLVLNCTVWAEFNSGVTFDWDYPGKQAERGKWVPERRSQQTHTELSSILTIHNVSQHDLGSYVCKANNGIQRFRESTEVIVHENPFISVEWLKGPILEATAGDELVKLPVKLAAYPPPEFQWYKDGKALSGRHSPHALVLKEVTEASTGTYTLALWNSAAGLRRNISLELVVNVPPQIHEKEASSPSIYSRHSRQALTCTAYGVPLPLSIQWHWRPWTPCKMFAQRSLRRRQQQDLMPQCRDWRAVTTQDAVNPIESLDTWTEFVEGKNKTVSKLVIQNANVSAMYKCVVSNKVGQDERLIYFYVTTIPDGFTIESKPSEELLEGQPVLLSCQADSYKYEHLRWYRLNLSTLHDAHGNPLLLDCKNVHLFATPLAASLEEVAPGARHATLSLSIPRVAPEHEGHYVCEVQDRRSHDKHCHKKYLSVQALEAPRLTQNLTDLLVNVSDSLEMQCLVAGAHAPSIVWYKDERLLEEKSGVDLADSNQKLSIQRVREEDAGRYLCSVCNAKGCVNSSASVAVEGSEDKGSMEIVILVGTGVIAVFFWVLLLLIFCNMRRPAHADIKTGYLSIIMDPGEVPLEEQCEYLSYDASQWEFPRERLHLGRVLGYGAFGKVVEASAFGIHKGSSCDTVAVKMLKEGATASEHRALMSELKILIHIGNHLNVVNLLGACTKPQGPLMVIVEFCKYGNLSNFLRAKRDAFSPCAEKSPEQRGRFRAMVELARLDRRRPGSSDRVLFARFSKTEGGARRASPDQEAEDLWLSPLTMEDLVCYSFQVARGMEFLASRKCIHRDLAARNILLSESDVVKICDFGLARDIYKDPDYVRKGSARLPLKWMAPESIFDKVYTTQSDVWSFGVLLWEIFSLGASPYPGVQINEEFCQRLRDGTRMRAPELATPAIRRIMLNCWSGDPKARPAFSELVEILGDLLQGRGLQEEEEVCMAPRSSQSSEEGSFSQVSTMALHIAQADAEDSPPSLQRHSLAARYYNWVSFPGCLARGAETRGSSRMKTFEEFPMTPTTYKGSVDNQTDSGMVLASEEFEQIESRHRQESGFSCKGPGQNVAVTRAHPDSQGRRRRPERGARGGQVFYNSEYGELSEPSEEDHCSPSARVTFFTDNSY

SMILES: COCCOCCOc1cc2nccc(Oc3ccc(NC(=O)NC4CC4)c(Cl)c3)c2cc1C(N)=O [ZLF-095, 4-(3-chloro-4-(3-cyclopropylureido)phenoxy)-7-(2-(2-methoxyethoxy)ethoxy)qui noline-6-carboxamide]
- IC50 ([1]; read-out: IC50, viability of VEGF165-induced HUVECs): 1.77 µM
- IC50 ([1]; read-out: IC50, viability of untreated HUVECs): 10.1 µM
- IC50 [2]: 0.7 nM
- proliferation of HepG2, Hepa3B2.1-7 and HCT116 cells [3]: significantly inhibited
- IC50 [4]: 5 nM
- STAT3 phosphorylation [5]: significantly inhibited
- body weight ([6]; 50 mg/kg, 25 days): no influence on the weight
- suppression of cancer growth ([6]; 50 mg/kg, 25 days): 75.2%
- tumor inhibitory rate ([7]; 5 mg/kg oral once daily): 60.7%
- tumor inhibitory rate ([7]; 15 mg/kg oral once daily): 72.5%
- expression of Ki67 in tumor tissues ([8]; immunohistochemistry): significantly decreased
- micro-vessel density of tumors (CD31) [8]: markedly decreased
- number of apoptotic cells in tumor tissues (TUNEL) [8]: increased
- migration of HUVECs (wound healing) [9]: inhibited the migration of HUVECs slightly better than Lenvatinib
- cell morphology (pyroptosis) [10]: no such change was seen
- growth inhibition rate ([11]; 30 mg/kg): 66.6%
- growth inhibition rate ([11]; 80 mg/kg): 81.5%
- gross abnormalities ([11]; dose levels up to 80 mg/kg): no gross abnormalities were observed
- formation of intersegmental vessels (ISV) [12]: significantly suppressed the formation of intersegmental vessels (ISV), similar to Lenvatinib
- IC50 [13]: 2 nM
- liver images and H&E ([14]; 100 mg/kg oral): no visible abnormalities in the liver
- serum levels of BUN, CREA, GLB, UREAL, ALP, AST and ALT ([14]; 100 mg/kg oral): No aberrant serum levels
- deaths during the study ([14]; 100 mg/kg oral): none
- body weight ([14]; 100 mg/kg oral, vs vehicle): no significant changes in body weight
- cleaved-caspase3 / caspase3 activation [15]: increased caspase3 activation
- expression of N-GSDME [15]: had no effect
- cell proliferation (EdU) [16]: reduced cell proliferation in VEGF165-induced HUVECs in a dose-dependent manner
- invasion of HUVECs (transwell) [17]: significantly inhibited the invasion of HUVECs, similar to Lenvatinib
- tumor inhibitory rate ([18]; 5 mg/kg oral once daily): 72.7%
- tumor inhibitory rate ([18]; 15 mg/kg oral once daily): 83.9%
- ERK phosphorylation [19]: significantly inhibited
- capillary tube formation of HUVECs [20]: inhibited capillary tube formation of HUVECs
- phosphorylation of VEGFR2 induced by 50 ng/mL VEGF-165 [21]: obviously suppressed

SMILES: COc1cc2nccc(Oc3ccc(NC(=O)NC4CC4)c(Cl)c3)c2cc1C(N)=O [Lenvatinib, reference compound]
- body weight / lethality ([6]; 30 mg/kg, after 16 days): marked loss of body weight led to death in mice
- body weight ([7]; medium-term (metaphase) HCT116 model, 5 mg/kg): lower body weights than ZLF-095-treated group
- tumor inhibitory rate ([7]; 5 mg/kg oral once daily): 66.5%
- cell morphology (pyroptosis) [10]: large bubbles bulging from the cell membrane
- body weight ([11]; 30 mg/kg, day 15): sustained weight loss
- growth inhibition rate ([11]; 30 mg/kg): 78.1%
- levels of ALP ([14]; 40 mg/kg oral): notably increased
- levels of AST and ALT ([14]; 40 mg/kg oral): decreased
- liver images and H&E ([14]; 40 mg/kg oral): focal necrosis and significant inflammatory cell infiltration
- body weight ([14]; 40 mg/kg oral): obvious body weight loss
- deaths during the study ([14]; 40 mg/kg oral): 5/5
- cleaved-caspase3 / caspase3 activation [15]: obviously up‐regulated
- expression of N-GSDME [15]: obviously up‐regulated
- intracellular ROS levels [22]: significantly increased
- IC50 [23]: 14 µM
- body weight ([18]; 5 mg/kg): lower body weights than ZLF-095-treated group
- tumor inhibitory rate ([18]; 5 mg/kg oral once daily): 76.8%

SMILES: COC(=O)CC[C@H](NC(=O)[C@H](CC(=O)OC)NC(=O)OCc1ccccc1)C(=O)N[C@H](C(=O)N[C@@H](CC(=O)OC)C(=O)CF)C(C)C [Z-DEVD-FMK]
- effect on Lenvatinib-induced cell swelling / pyroptosis [24]: abolished

SMILES: CC(=O)N[C@@H](CS)C(=O)O [NAC]
- effect on Lenvatinib-induced cell swelling / pyroptosis [24]: rescue Lenvatinib-induced pyroptosis
